By MIC is commonly meant the lowest concentration found to suppress growth.

The subject of assay [1] is Escherichia coli. Briefly: Antimicrobial activity against Escherichia coli ATCC […] after 24 hrs by disk diffusion method. In kind it is functional. The gist of the method:
(§1)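 Zone of inhibition by disc diffusion against E. coli ATCC-25922, S. aureus ATCC-25923, P. aeruginosa ATCC-27853 and recultured Klebsiella pneumoniae.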

In assay [2] the test system is Staphylococcus aureus. Put plainly: Antimicrobial activity against Staphylococcus aureus ATCC 25923 after 24 hrs by disk diffusion method. In kind it is functional. In outline:
as §1
A general note: In agar diffusion tests the substance spreads into inoculated agar from a disc or well.

The test system of assay [3] is Candida albicans. Put plainly: Antimicrobial activity against Candida albicans after 48 hrs by agar dilution method. The format is functional. In outline: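 Candida albicans tested by agar dilution, with compounds in DMSO.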
Assay [4] deals with Escherichia coli. Briefly: Antimicrobial activity against Escherichia coli ATCC […] after 24 hrs by broth dilution method. The format is functional. The gist of the method:
(§2)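 MIC by broth dilution: the lowest concentration (highest dilution) that arrested bacterial or fungal growth. Strains were E. coli ATCC-25922, S. aureus ATCC-25923, P. aeruginosa ATCC-27853 and C. albicans.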
In general terms: Dilution methods test growth across graded concentrations, often in twofold steps.

Assay [5] has as its system Staphylococcus aureus. Put plainly: Antimicrobial activity against Staphylococcus aureus ATCC 25923 after 24 hrs by broth dilution method. To be noted: ATCC 25923, 24 h. The format is functional. In outline: as §2
The test system of assay [6] is Candida albicans. Briefly: Antimicrobial activity against Candida albicans after 48 hrs by broth dilution method. The format is functional. In outline:
as §2

Assay [7] deals with Pseudomonas aeruginosa. Put plainly: Antimicrobial activity against Pseudomonas aeruginosa ATCC 27853 at 100 ug/ml after 24 hrs by broth dilution method. The format is functional, organism-based.
Assay [8] relates to Klebsiella pneumoniae. Briefly: Antimicrobial activity against Klebsiella pneumoniae at 100 ug/ml after 24 hrs by broth dilution method. In kind it is functional, organism-based.
Assay [9] relates to Pseudomonas aeruginosa. Briefly: Antimicrobial activity against Pseudomonas aeruginosa ATCC 27853 after 24 hrs by disk diffusion method. The format is functional. In outline:
as §1

Assay [10] relates to Klebsiella pneumoniae. Briefly: Antimicrobial activity against Klebsiella pneumoniae after 24 hrs by disk diffusion method. In kind it is functional. The gist of the method:
as §1

The test system of assay [11] is Pseudomonas aeruginosa. Put plainly: Antimicrobial activity against Pseudomonas aeruginosa ATCC 27853 after 24 hrs by broth dilution method. To be noted: ATCC 27853, 24 h. In kind it is functional. In outline: as §2
The subject of assay [12] is Klebsiella pneumoniae. Put plainly: Antimicrobial activity against Klebsiella pneumoniae after 24 hrs by broth dilution method.

Molecules are shown by their SMILES. In brackets after ≈: the same amount, converted by molar mass. Activity calls are given as the source filed them. The calls are words filed in the database; no cut-off is given here.

`COc1ccc(/C=C/C(=O)c2ccc(Cl)[nH]2)cc1OC`: the “diameter of the inhibition zone (DIZ)” value in the assay on Escherichia coli [1] is 13 mm; with Staphylococcus aureus [2], 13 mm; in the assay on Candida albicans [3], 14 mm. Moreover, the results for the minimal inhibitory concentration (MIC) in the assay with Escherichia coli [4], against Staphylococcus aureus [5] and with Candida albicans [6] were 25 µg/mL (≈ 85.7 µM), 25 µg/mL (≈ 85.7 µM) and 100 µg/mL (≈ 343 µM), respectively. Further, the outcome in the assay with Pseudomonas aeruginosa [7] and in the assay with Klebsiella pneumoniae [8] was inactive.

With `O=C(/C=C/c1ccc(Cl)cc1)c1cc(Cl)c(Cl)[nH]1`, the “diameter of the inhibition zone (DIZ)” value in the assay with Escherichia coli [1] is given as 16 mm; in the assay with Staphylococcus aureus [2], 25 mm; in the assay on Pseudomonas aeruginosa [9], 16 mm; in the assay with Klebsiella pneumoniae [10], 17 mm; in the assay on Candida albicans [3] it was 14 mm. For the same compound, the MIC with Escherichia coli [4] was 6.25 µg/mL (≈ 20.8 µM); against Staphylococcus aureus [5] it was 3.12 µg/mL (≈ 10.4 µM); with Pseudomonas aeruginosa [11], 25 µg/mL (≈ 83.2 µM); against Candida albicans [6], 50 µg/mL (≈ 166 µM).

Regarding `COc1ccc(/C=N/NC(=O)c2cc(Cl)c(Cl)[nH]2)cc1OC`, the “diameter of the inhibition zone (DIZ)” value in the assay with Escherichia coli [1] was determined as 20 mm; in the assay on Staphylococcus aureus [2], 25 mm; with Pseudomonas aeruginosa [9] it was 18 mm; with Klebsiella pneumoniae [10], 17 mm; with Candida albicans [3], 24 mm. Moreover, the MIC in the assay with Escherichia coli [4] was 3.12 µg/mL (≈ 9.13 µM); against Staphylococcus aureus [5] it was 1.56 µg/mL (≈ 4.56 µM); with Pseudomonas aeruginosa [11], 12.5 µg/mL (≈ 36.5 µM); in the assay with Candida albicans [6] it was 12.5 µg/mL (≈ 36.5 µM).

`CN(C)c1ccc(/C=N/NC(=O)c2cc(Cl)c(Cl)[nH]2)cc1`: the “diameter of the inhibition zone (DIZ)” value in the assay with Escherichia coli [1] is recorded as 22 mm; with Staphylococcus aureus [2] it was 15 mm; with Pseudomonas aeruginosa [9], 15 mm; in the assay with Klebsiella pneumoniae [10], 12 mm; with Candida albicans [3] it was 22 mm. For the same compound, the MIC against Escherichia coli [4] was 6.25 µg/mL (≈ 19.2 µM); against Staphylococcus aureus [5], 12.5 µg/mL (≈ 38.4 µM); in the assay with Pseudomonas aeruginosa [11], 25 µg/mL (≈ 76.9 µM); in the assay on Candida albicans [6] it was 12.5 µg/mL (≈ 38.4 µM).

With `COc1ccc(/C=N/NC(=O)c2cc(Cl)c(Cl)[nH]2)cc1`, the “diameter of the inhibition zone (DIZ)” value in the assay on Escherichia coli [1] was 19 mm; with Staphylococcus aureus [2], 20 mm; in the assay with Pseudomonas aeruginosa [9] it was 20 mm; in the assay on Klebsiella pneumoniae [10] it was 16 mm; with Candida albicans [3] it was 24 mm. Also, the MIC amounted to 12.5 µg/mL (≈ 40 µM) against Escherichia coli [4], 6.25 µg/mL (≈ 20 µM) with Staphylococcus aureus [5], 25 µg/mL (≈ 80.1 µM) in the assay on Pseudomonas aeruginosa [11] and 12.5 µg/mL (≈ 40 µM) in the assay on Candida albicans [6].

Consider `O=C(/C=C/c1ccco1)c1cc(Cl)c(Cl)[nH]1`, for which the “diameter of the inhibition zone (DIZ)” value was 21 mm in the assay on Escherichia coli [1]; 25 mm with Staphylococcus aureus [2]; 17 mm in the assay on Pseudomonas aeruginosa [9]; 15 mm with Klebsiella pneumoniae [10]; 14 mm in the assay with Candida albicans [3]. In addition, the minimal inhibitory concentration (MIC) in the assay on Escherichia coli [4] came out at 3.12 µg/mL (≈ 12.2 µM); in the assay on Staphylococcus aureus [5], 1.56 µg/mL (≈ 6.09 µM); in the assay on Pseudomonas aeruginosa [11] it was 25 µg/mL (≈ 97.6 µM); in the assay with Candida albicans [6], 50 µg/mL (≈ 195 µM).

For `COc1ccc(OC)c(/C=C/C(=O)c2cc(Cl)c(Cl)[nH]2)c1`, the “diameter of the inhibition zone (DIZ)” value with Escherichia coli [1] came out at 20 mm; in the assay with Staphylococcus aureus [2] it was 22 mm; in the assay with Pseudomonas aeruginosa [9] it was 15 mm; in the assay with Klebsiella pneumoniae [10], 16 mm; in the assay on Candida albicans [3], 15 mm. Further, the MIC is 6.25 µg/mL (≈ 19.2 µM) in the assay on Escherichia coli [4], 6.25 µg/mL (≈ 19.2 µM) in the assay with Staphylococcus aureus [5], 100 µg/mL (≈ 307 µM) against Pseudomonas aeruginosa [11] and 50 µg/mL (≈ 153 µM) against Candida albicans [6].

With `COc1ccc(/C=C/C(=O)c2cc(Cl)c(Cl)[nH]2)cc1`, the “diameter of the inhibition zone (DIZ)” value was found to be 13 mm in the assay on Escherichia coli [1]; 20 mm with Staphylococcus aureus [2]; 17 mm with Pseudomonas aeruginosa [9]; 18 mm with Klebsiella pneumoniae [10]; 12 mm with Candida albicans [3]. In addition, the MIC was found to be 12.5 µg/mL (≈ 42.2 µM) against Escherichia coli [4], 12.5 µg/mL (≈ 42.2 µM) in the assay on Staphylococcus aureus [5], 100 µg/mL (≈ 338 µM) in the assay on Pseudomonas aeruginosa [11] and 50 µg/mL (≈ 169 µM) with Candida albicans [6].

In the case of `O=C(O)c1cn(C2CC2)c2cc(N3CCNCC3)c(F)cc2c1=O` [CIPROFLOXACIN], the Zone of inhibition in the assay on Escherichia coli [1] (Escherichia coli, ATCC 2522, 24 h) is 25 mm; in the assay on Klebsiella pneumoniae [10] (Klebsiella pneumoniae, 24 h), 26 mm. In addition, the diameter of the inhibition zone (DIZ) in the assay on Staphylococcus aureus [2] (Staphylococcus aureus, ATCC 25923, 24 h) came to 20 mm. For the same compound, the MIC turned out to be 1.06 µg/mL (≈ 3.2 µM) with Escherichia coli [4], 1.56 µg/mL (≈ 4.71 µM) in the assay with Staphylococcus aureus [5], 3.12 µg/mL (≈ 9.43 µM) against Pseudomonas aeruginosa [11] and 1.56 µg/mL (≈ 4.71 µM) with Klebsiella pneumoniae [12].

For the compound `COc1ccc(/C=C/C(=O)c2ccc(Cl)[nH]2)cc1`, the entries for the “diameter of the inhibition zone (DIZ)” value in the assay with Escherichia coli [1], in the assay on Staphylococcus aureus [2] and in the assay on Candida albicans [3] were 10 mm, 17 mm and 14 mm, respectively. Besides, the MIC with Escherichia coli [4] is 50 µg/mL (≈ 191 µM); against Staphylococcus aureus [5], 25 µg/mL (≈ 95.5 µM); against Candida albicans [6] it was 100 µg/mL (≈ 382 µM). The result in the assay on Pseudomonas aeruginosa [7] and in the assay with Klebsiella pneumoniae [8] was inactive.

In the case of `O=C(/C=C/c1ccco1)c1ccc(Cl)[nH]1`, the results for the “diameter of the inhibition zone (DIZ)” value with Escherichia coli [1], with Staphylococcus aureus [2] and with Candida albicans [3] were 16 mm, 15 mm and 10 mm, respectively. For the same compound, the MIC in the assay on Escherichia coli [4] is 12.5 µg/mL (≈ 56.4 µM); with Staphylococcus aureus [5], 25 µg/mL (≈ 113 µM); against Candida albicans [6], 100 µg/mL (≈ 451 µM). In addition, the outcome in the assay on Pseudomonas aeruginosa [7] and in the assay on Klebsiella pneumoniae [8] was inactive.

As for `O=C(N/N=C/c1ccccc1O)c1cc(Cl)c(Cl)[nH]1`, the “diameter of the inhibition zone (DIZ)” value in the assay on Escherichia coli [1] is reported as 18 mm; in the assay on Staphylococcus aureus [2] it was 22 mm; in the assay on Pseudomonas aeruginosa [9], 18 mm; in the assay with Klebsiella pneumoniae [10], 19 mm; in the assay with Candida albicans [3], 16 mm. For the same compound, the minimal inhibitory concentration (MIC) against Escherichia coli [4] was determined as 3.12 µg/mL (≈ 10.5 µM); against Staphylococcus aureus [5], 1.56 µg/mL (≈ 5.23 µM); in the assay with Pseudomonas aeruginosa [11] it was 50 µg/mL (≈ 168 µM); against Candida albicans [6], 12.5 µg/mL (≈ 41.9 µM).

With `COc1ccc(OC)c(/C=N/NC(=O)c2cc(Cl)c(Cl)[nH]2)c1`, the “diameter of the inhibition zone (DIZ)” value in the assay with Escherichia coli [1] came out at 20 mm; in the assay with Staphylococcus aureus [2], 24 mm; with Pseudomonas aeruginosa [9] it was 13 mm; in the assay with Klebsiella pneumoniae [10], 18 mm; with Candida albicans [3], 24 mm. For the same compound, the MIC in the assay on Escherichia coli [4] was 3.12 µg/mL (≈ 9.13 µM); with Staphylococcus aureus [5] it was 1.56 µg/mL (≈ 4.56 µM); with Pseudomonas aeruginosa [11], 25 µg/mL (≈ 73.1 µM); against Candida albicans [6], 12.5 µg/mL (≈ 36.5 µM).

For `O=C(N/N=C/c1ccco1)c1cc(Cl)c(Cl)[nH]1`, the “diameter of the inhibition zone (DIZ)” value with Escherichia coli [1] was determined as 24 mm; with Staphylococcus aureus [2] it was 26 mm; in the assay with Pseudomonas aeruginosa [9] it was 24 mm; in the assay with Klebsiella pneumoniae [10], 20 mm; in the assay with Candida albicans [3] it was 23 mm. For the same compound, the MIC is 3.12 µg/mL (≈ 11.5 µM) against Escherichia coli [4], 1.56 µg/mL (≈ 5.73 µM) against Staphylococcus aureus [5], 25 µg/mL (≈ 91.9 µM) in the assay on Pseudomonas aeruginosa [11] and 12.5 µg/mL (≈ 45.9 µM) with Candida albicans [6].

(Values after ChEMBL document CHEMBL1255544, “Synthesis and evaluation of novel chloropyrrole molecules designed by molecular hybridization of common pharmacophores as potential antimicrobial agents” (2010).)
